From PubChem BioAssay come the findings set out here.

Assay [1] is described as follows: reduced viability of SK-BR-3 breast cancer cells – cell-based, 24 h, human, pilot screen (AID 572;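 active = viability at or below 10% of carrier control in both of two separate runs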;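 also: compound exposure lasted between 18 and 24 h rather than exactly 24 h; 100% = carrier-treated control wells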). Conditions: SK-BR-3 viability, CellTiter-Glo luminescence, at 10 µM, stronger effect = lower value. In general terms: ATP-based viability assays read luminescence as a measure of living cells.
The nature of assay [2]: HUVEC growth inhibition – cell-based, human, primary screen (AID 575;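 active = viability at or below 30% in both replicate assays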;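 also: 100% = median of untreated cell wells with 0.1% DMSO on each plate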). Conditions: HUVEC proliferation, CellTiter-Glo luminescence, 72 h; at 10 µM; stronger effect = lower value. A digest of the protocol: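 System – primary HUVEC, no more than 12 passages · Medium – Low-serum (2% FBS) EBM, supplemented · Times – 72 h exposure, 37 °C, 5% CO2, 30 min RT equilibration · Measured by – luminescent ATP assay · Read-out – % viability relative to median vehicle-well signal on each plate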

A short description of assay [3]: H69AR cell proliferation blockers – human, duplicate replicates, primary screen (AID 580).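 Also: 100% = mean luminescence of untreated wells and 0% = no signal.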 The settings on record: H69AR lung tumor cells viability, ATP luminescence, 72 h; at 10 µM; stronger effect = lower value.
A short description of assay [4]: MRP1 drug-resistance reversers in H69AR cells – cell-based, doxorubicin co-treatment, pilot screen (AID 601;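 active = viability loss from added drug above about 55%, and viability with drug at most 40%, in both replicates, limit read from the data, passing the limit was not always enough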). Conditions: CellTiter-Glo, 72 h, at 10 µM; for differential viability (reversal): stronger effect = higher value.
The nature of assay [5]: yeast transport mutant growth inhibition pilot in 384-well plates, post-Golgi transport modulator project (AID 636; in the data active = inhibition above about 31%). Conditions: absorbance 615 nm, about 18 h, stronger effect = higher value.
A short description of assay [6]: growth suppression of yeast trafficking mutant, preliminary HTS, modulators of trafficking downstream of Golgi apparatus project, 1536-format plate, OD 615 nm (AID 637; in the data active = inhibition above about 30%). The settings on record: yeast transport mutant growth, absorbance 615 nm, 18 h; stronger effect = higher value.
Where [7] appears, read: H69AR cells + 2 uM doxorubicin, measured here: viability with 2 uM doxorubicin, stronger effect = lower value.
Setting [8] is: H69AR cells, compound alone cytotoxicity.

Activity calls are given as the source filed them.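 The calls were made as follows, unless noted: active = viability at or under a set limit in both replicates, limit being median viability minus 3 SD (cut at about 48% in these data, passing the limit was not always enough); inconclusive = at or under the limit in just one replicate; inactive = at or above the limit in both replicates.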

By viability is commonly meant a read-out of living cells in per cent, often relative to untreated cells. The term inhibition denotes the change of the read-out against control, counted positive when it falls. For the compound `O=C(O)CCN(CCC(=O)O)c1nnc(SCc2ccccc2)s1`, the viability in assay [1] is 91% (inactive); in assay [2] it was 107% (inactive); in assay [3], 93.6% (inactive); in assay [4] (setting [7]), 86.5%; in assay [4] (setting [8]), 93.6%. In addition, the differential viability (reversal) in assay [4] (H69AR cells + 2 uM doxorubicin) is 7.11% (inactive). The inhibition was -6.16% (inactive) in assay [5] and -3.55% (inactive) in assay [6].

Take `N#Cc1c(N)n(CCOC(=O)c2cccc(Br)c2)c2nc3ccccc3nc12`: the viability in assay [1] is 111% (inactive); in assay [2], 75.6% (inactive); in assay [3] it was 96.4% (inactive); in assay [4] (setting [7]), 92.8%; in assay [4] (setting [8]), 96.4%. The differential viability (reversal) in assay [4] (H69AR cells + 2 uM doxorubicin) is 3.64% (inactive). The inhibition in assay [5] is -10.1% (inactive); in assay [6] it was 3.55% (inactive).

For the compound `Cc1ccc2c(c1)N(CC(=O)N1CCCCC1c1cccnc1)C(=O)CO2` (stereo unspecified), the viability in assay [1] was 106% (inactive); in assay [2], 99.8% (inactive); in assay [3], 95% (inactive); in assay [4] (setting [7]), 99%; in assay [4] (setting [8]), 95%. The differential viability (reversal) in assay [4] (H69AR cells + 2 uM doxorubicin) was -4.01% (inactive). The results for the inhibition in assay [5] and in assay [6] were -2.84% (inactive) and -5.82% (inactive), respectively.

Consider `O=c1[nH]c2cc3c(cc2cc1C(c1nnnn1C1CCCCC1)N1CCSCC1)OCCO3` (stereo unspecified), for which the viability was 97% (inactive) in assay [1]; 93.1% (inactive) in assay [2]; 98.8% (inactive) in assay [3]; 100% in assay [4] (setting [7]); 98.8% in assay [4] (setting [8]). Also, in assay [4] (H69AR cells + 2 uM doxorubicin), the differential viability (reversal) is -1.53% (inactive). Besides, the inhibition in assay [5] is -0.81% (inactive); in assay [6], 1.45% (inactive).

Consider `O=C(NCc1nc2ccccc2[nH]1)c1ccc(Cl)c(S(=O)(=O)N2CCCC2)c1`, for which the viability in assay [1] is 99% (inactive); in assay [2], 79.2% (inactive); in assay [3], 96.8% (inactive); in assay [4] (setting [7]), 101%; in assay [4] (setting [8]), 96.8%. In addition, the differential viability (reversal) in assay [4] (H69AR cells + 2 uM doxorubicin) was -3.96% (inactive). The inhibition is 0.55% (inactive) in assay [5] and -4.35% (inactive) in assay [6].

For the compound `FC(F)Oc1cccc2cccnc12`, the viability is 89% (inactive) in assay [1]; 111% (inactive) in assay [2]; 94% (inactive) in assay [3]; 84.9% in assay [4] (setting [7]); 94% in assay [4] (setting [8]). In addition, the differential viability (reversal) in assay [4] (H69AR cells + 2 uM doxorubicin) was 9.04% (inactive). Further, the inhibition was -3.33% (inactive) in assay [5] and -0.55% (inactive) in assay [6].

In the case of `Cc1cc(NC(=O)CSc2nc(CCC3CCCC3)nc3ccccc23)no1`, the viability is 92% (inactive) in assay [1]; 92.2% (inactive) in assay [2]; 22.3% (active) in assay [3]; 23.4% in assay [4] (setting [7]); 22.3% in assay [4] (setting [8]). Moreover, the differential viability (reversal) in assay [4] (H69AR cells + 2 uM doxorubicin) is -1.14% (inactive). Further, the inhibition in assay [5] is -2.86% (inactive); in assay [6], -5.08% (inactive).

Take `Cc1cc(C)c(NC2=NCC(=O)N2C2CCCCC2)c(C)c1`: the viability was 106% (inactive) in assay [1]; 107% (inactive) in assay [2]; 86.3% (inactive) in assay [3]; 91.5% in assay [4] (setting [7]); 86.3% in assay [4] (setting [8]). The differential viability (reversal) in assay [4] (H69AR cells + 2 uM doxorubicin) is -5.14% (inactive). Moreover, the inhibition in assay [5] was -7.53% (inactive); in assay [6], -3.09% (inactive).

As to `CCOC(=O)CC(=O)CSc1nc(-c2cccnc2)ccc1C#N`, the viability in assay [1] is 118% (inactive); in assay [2] it was 98.6% (inactive); in assay [3], 68.4% (inactive); in assay [4] (setting [7]) it was 92.4%; in assay [4] (setting [8]), 68.4%. In addition, the differential viability (reversal) in assay [4] (H69AR cells + 2 uM doxorubicin) is -24% (inactive). Further, the inhibition is -3.97% (inactive) in assay [5] and 0% (inactive) in assay [6].

Turning to `CCCC(=O)n1nc(-c2ccc(OC)cc2)nc1N`, the viability in assay [1] was 101% (inactive); in assay [2], 93.6% (inactive); in assay [3], 105% (inactive); in assay [4] (setting [7]) it was 98.3%; in assay [4] (setting [8]), 105%. For the same compound, in assay [4] (H69AR cells + 2 uM doxorubicin), the differential viability (reversal) was 7% (inactive). Besides, the inhibition in assay [5] is -1.56% (inactive); in assay [6] it was 5.74% (inactive).

On to `Cc1cc(=O)oc2ccc(OCC(=O)N(Cc3ccc(F)cc3)Cc3ccco3)cc12`, for which the viability in assay [1] is 91% (inactive); in assay [2], 50.9% (inactive); in assay [3] it was 72% (inactive); in assay [4] (setting [7]), 60.5%; in assay [4] (setting [8]), 72%. In addition, the differential viability (reversal) in assay [4] (H69AR cells + 2 uM doxorubicin) was 11.6% (inactive). Also, the inhibition is -2.47% (inactive) in assay [5] and -9.35% (inactive) in assay [6].

In the case of `CCCC1(C(=O)OC)NC(c2cc(OC)c(OC)c(OC)c2)C2C(=O)N(CC)C(=O)C21` (stereo unspecified), the viability in assay [1] is 67% (inactive); in assay [2], 98.3% (inactive); in assay [3], 88.9% (inactive); in assay [4] (setting [7]), 90.4%; in assay [4] (setting [8]) it was 88.9%. In assay [4] (H69AR cells + 2 uM doxorubicin), the differential viability (reversal) was -1.5% (inactive). For the same compound, the values for the inhibition in assay [5] and in assay [6] were -4.93% (inactive) and 21.4% (inactive), respectively.
